How the values were obtained:
[1] = Solubility in aqueous solvents; assay type: physicochemical; conditions: buffer
[2] = target: T1, DNA polymerase alpha catalytic subunit (Mus musculus) (UniProt P33609); assay: Inhibition of DNA polymerase alpha isolated from mouse L1210 cells assessed as reduction in DNA synthesis by cell-free system based assay
T1 sequence (whole entry): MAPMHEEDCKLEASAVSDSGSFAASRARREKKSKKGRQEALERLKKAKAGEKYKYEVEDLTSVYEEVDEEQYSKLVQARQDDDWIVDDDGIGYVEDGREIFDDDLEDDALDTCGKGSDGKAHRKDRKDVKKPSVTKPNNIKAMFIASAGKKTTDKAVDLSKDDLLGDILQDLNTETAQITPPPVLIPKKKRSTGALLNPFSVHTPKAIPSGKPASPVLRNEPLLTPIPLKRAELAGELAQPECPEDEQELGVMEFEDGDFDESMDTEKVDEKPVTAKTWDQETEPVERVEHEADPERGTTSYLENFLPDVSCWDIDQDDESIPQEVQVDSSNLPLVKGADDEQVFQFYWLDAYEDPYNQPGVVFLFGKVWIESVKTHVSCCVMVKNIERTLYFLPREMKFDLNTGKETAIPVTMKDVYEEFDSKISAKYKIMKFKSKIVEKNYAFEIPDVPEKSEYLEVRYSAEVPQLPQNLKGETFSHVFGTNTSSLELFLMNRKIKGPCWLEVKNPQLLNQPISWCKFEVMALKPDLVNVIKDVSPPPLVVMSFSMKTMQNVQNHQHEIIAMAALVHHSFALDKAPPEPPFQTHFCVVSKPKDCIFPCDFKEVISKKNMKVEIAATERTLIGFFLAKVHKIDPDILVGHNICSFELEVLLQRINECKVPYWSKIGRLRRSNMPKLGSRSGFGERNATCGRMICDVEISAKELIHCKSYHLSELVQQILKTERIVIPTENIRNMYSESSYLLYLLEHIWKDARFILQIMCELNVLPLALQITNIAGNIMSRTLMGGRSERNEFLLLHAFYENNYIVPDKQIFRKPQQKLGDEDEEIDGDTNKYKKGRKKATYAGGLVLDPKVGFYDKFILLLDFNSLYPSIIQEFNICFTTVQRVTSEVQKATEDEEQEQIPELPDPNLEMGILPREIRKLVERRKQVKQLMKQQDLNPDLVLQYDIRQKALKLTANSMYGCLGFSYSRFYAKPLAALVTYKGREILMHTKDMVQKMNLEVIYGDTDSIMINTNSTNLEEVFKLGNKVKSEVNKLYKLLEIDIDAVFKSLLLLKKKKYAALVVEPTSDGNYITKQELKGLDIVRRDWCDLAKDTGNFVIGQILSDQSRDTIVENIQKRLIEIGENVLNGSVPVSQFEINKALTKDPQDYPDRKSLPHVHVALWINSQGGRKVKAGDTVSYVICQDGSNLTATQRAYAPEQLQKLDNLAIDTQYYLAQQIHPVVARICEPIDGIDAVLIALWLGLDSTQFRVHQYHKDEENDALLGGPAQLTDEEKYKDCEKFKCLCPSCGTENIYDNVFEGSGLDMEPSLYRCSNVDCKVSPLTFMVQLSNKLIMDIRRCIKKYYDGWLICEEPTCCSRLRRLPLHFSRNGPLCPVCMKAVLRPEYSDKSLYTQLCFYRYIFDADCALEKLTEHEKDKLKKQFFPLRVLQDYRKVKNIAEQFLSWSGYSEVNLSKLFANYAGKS
In short: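 DNA polymerase α taken as a crude extract of mouse L1210 leukemia cells, assayed in a Bollum-type cell-free DNA synthesis system. Compounds added at different concentrations to the assay mixture before enzyme; initial reaction velocity measured.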

TA3 = assay: Cytotoxicity against mouse TA3 cells assessed as growth inhibition after 3 days; assay type: functional; conditions: TA3, 72 h, read-out: ID50 (the source's name)
In short: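 Mouse mammary adenocarcinoma TA-3 cells grown in stationary tubes in RPMI 1640 with 10% horse serum; 50 000 cells inoculated with compound in medium, incubated upright 3 days. Growth read by protein assay; control growth six- to tenfold. Five tubes per concentration; inhibitory compounds retested at least twice. ID50 = 50% inhibitory concentration, between-test variation within ±10%.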

L1210 = assay: Antitumor activity against mouse L1210 cells allografted in DBA/2J mouse assessed as survival at 30 mg/kg, ip dosed once daily on days 1 to 3 (reference value: 8.2 +/- 1.1 days); assay type: functional; conditions: route intraperitoneal

Q: With C/C(=N/NC(N)=S)c1ccc(NC(=O)Nc2ccc(/C(C)=N/NC(N)=S)cc2)cc1 as the compound, how does the solubility [1] read?
A: Its solubility is “Insoluble”.

Q: What does the source list for C/C(=N\NC(=N)N)c1ccc(NC(=O)Nc2ccc(/C(C)=N/NC(=N)N)cc2)cc1?
A: inhibitory concentration [2]: 60 µM; IC50 (TA3): 6 µM

Q: Which results are given for C/C(=N\NC(=N)N)c1ccc(NC(=O)Nc2ccc(/C(C)=N/NC(=N)N)cn2)cc1?
A: Survival (L1210): 11.3 days; IC50 (TA3): 7 µM

Q: With Br.Br.C/C(=N\NC(=N)N)c1ccc(NC(=O)N(C)c2ccc(/C(C)=N/NC(=N)N)cc2)cc1 as the compound, how does the Survival (L1210) read?
A: The Survival was 14.3 days.

Q: And the inhibitory concentration [2]?
A: The inhibitory concentration was 80 µM.

Q: And the IC50 (TA3)?
A: Its IC50 is 180 µM.

Q: With Br.Br.C/C(=N/NC(=N)N)c1ccc(CNC(=O)N(Cc2ccc(/C(C)=N/NC(=N)N)cc2)N=O)cc1 as the compound, how does the Survival (L1210) read?
A: The Survival was 10.5 days.

Q: What about the inhibitory concentration [2] of the same compound?
A: Its inhibitory concentration is 230 µM.

Q: What about the IC50 (TA3) of the same compound?
A: Its IC50 is greater than 100 µM.

Q: What does the source list for Br.Br.C/C(=N\NC(=N)N)c1ccc(CNC(=O)NCc2ccc(/C(C)=N/NC(=N)N)cc2)cc1?
A: Survival (L1210): 10.7 days; IC50 (TA3): 90 µM

Q: What does the source list for C/C(=N\NC(=N)N)c1ccc(NC(=O)Nc2ccc(/C(C)=N/NC(=N)N)cn2)nc1?
A: Survival (L1210): 11 days; inhibitory concentration [2]: 160 µM; IC50 (TA3): 7 µM

Q: With C/C(=N\NC(=N)N)c1ccc(NC(=O)Oc2ccc(/C(C)=N/NC(=N)N)cc2)cc1 as the compound, how does the inhibitory concentration [2] read?
A: Its inhibitory concentration is 170 µM.

Q: And the IC50 (TA3)?
A: The IC50 was 180 µM.

Q: Which solubility [1] does the source give for C/C(=N\O)c1ccc(NC(=O)Nc2ccc(/C(C)=N/O)cc2)cc1 here?
A: Its solubility is “Insoluble”.

Q: Which Survival (L1210) does the source give for Br.Br.C/C(=N/NC(=N)N)c1ccc(NC(=O)NCc2ccc(/C(C)=N/NC(=N)N)cc2)cc1 here?
A: Its Survival is 23 days.

Q: And the inhibitory concentration [2]?
A: The inhibitory concentration was 110 µM.

Q: What about the IC50 (TA3) of the same compound?
A: Its IC50 is 20 µM.

Q: For C/C(=N/NC(=N)N[N+](=O)[O-])c1ccc(NC(=O)Nc2ccc(/C(C)=N\NC(=N)N[N+](=O)[O-])cc2)cc1, which solubility [1] is on record?
A: Its solubility is “Insoluble”.

Q: With C/C(=N\NC(=N)N)c1ccc(N(C)C(=O)N(C)c2ccc(/C(C)=N/NC(=N)N)cc2)cc1 as the compound, how does the Survival (L1210) read?
A: Its Survival is 1.7 days.

Q: What about the inhibitory concentration [2] of the same compound?
A: The inhibitory concentration was 310 µM.

Q: And the IC50 (TA3)?
A: The IC50 was 100 µM.

Reference: ChEMBL document CHEMBL3244012, “Guanylhydrazones with potential antileukemic activity. 2. Synthesis and structure-activity relationships of analogues of 4,4'-diacetyl-N,N'-diphenylurea bis(guanylhydrazone)” (J Med Chem, 1978)
